# Data taken from ChEMBL document CHEMBL1143202.
# Active and inactive are the calls of the source. The calls are words filed in the database; no cut-off is given here.
# Legend:
# Rattus norvegicus [1] = species on record: Rattus norvegicus; assay: Effect on oxygen consumption rate in Wistar Albino rat liver mitochondria assessed as inhibition in state 3 respiration at 100 uM in presence of sodium glutamate relative to control; type: functional; design: scale not given: the % may be the effect or the level left
# How it was run: (§1)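 Isolated rat liver mitochondria respiring on glutamate or succinate as substrate; oxygen consumption recorded. State 3 is the rate after ADP addition and state 4 the rate after ADP is exhausted. The respiratory control coefficient (RCC) and ADP/O ratio were determined in the same runs. Flavone tested across 25–200 μM.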
# Rattus norvegicus [2] = species on record: Rattus norvegicus; assay: Effect on ADP/O ratio in Wistar Albino rat liver mitochondria at 50 uM in presence of succinate relative to control; type: functional; how it was run: as §1
# Rattus norvegicus [3] = species on record: Rattus norvegicus; assay: Effect on oxygen consumption rate in Wistar Albino rat liver mitochondria assessed as inhibition in state 4 respiration at 100 uM in presence of sodium glutamate relative to control; type: functional; design: scale not given: the % may be the effect or the level left; how it was run: as §1
# Rattus norvegicus [4] = species on record: Rattus norvegicus; assay: Inhibition of succinate dehydrogenase in Wistar Albino rat liver mitochondria at 100 uM relative to control; design: scale not given: the % may be the effect or the level left
# Rattus norvegicus [5] = species on record: Rattus norvegicus; assay: Inhibition of ATPase in Wistar Albino rat livers disrupted mitochondria at 200 uM relative to control; design: scale not given: the % may be the effect or the level left
# Rattus norvegicus [6] = species on record: Rattus norvegicus; assay: Inhibition of ATPase in Wistar Albino rat livers intact mitochondria at 100 uM relative to control; design: scale not given: the % may be the effect or the level left
# Rattus norvegicus [7] = species on record: Rattus norvegicus; assay: Effect on respiratory control coefficient in Wistar Albino rat liver mitochondria at 75 uM in presence of sodium glutamate relative to control; type: functional; how it was run: as §1
# Liver [8] = assay: Reduction of cytochrome c in rat liver mitochondria in presence of NADH at 200 uM; type: functional
# Rattus norvegicus [9] = species on record: Rattus norvegicus; assay: Effect on oxygen consumption rate in Wistar Albino rat liver mitochondria assessed as inhibition in state 3 respiration at 50 uM in presence of succinate relative to control; type: functional; design: scale not given: the % may be the effect or the level left; how it was run: as §1
# Rattus norvegicus [10] = species on record: Rattus norvegicus; assay: Effect on ADP/O ratio in Wistar Albino rat liver mitochondria at 100 uM in presence of sodium glutamate relative to control; how it was run: as §1
# Rattus norvegicus [11] = species on record: Rattus norvegicus; assay: Inhibition of succinate-cytochrome c reductase in Wistar Albino rat liver mitochondria at 75 uM relative to control; design: scale not given: the % may be the effect or the level left
# Liver [12] = assay: Reduction of cytochrome c in rat liver mitochondria in presence of SOD at 200 uM; type: functional; design: scale not given: the % may be the effect or the level left
# Rattus norvegicus [13] = species on record: Rattus norvegicus; assay: Effect on respiratory control coefficient in Wistar Albino rat liver mitochondria at 50 uM in presence of sodium glutamate relative to control; type: functional; how it was run: as §1
# Rattus norvegicus [14] = species on record: Rattus norvegicus; assay: Inhibition of cytochrome c oxidase in Wistar Albino rat liver mitochondria at 25 uM relative to control; design: scale not given: the % may be the effect or the level left
# Rattus norvegicus [15] = species on record: Rattus norvegicus; assay: Inhibition of succinate oxidase in Wistar Albino rat liver mitochondria at 200 uM relative to control; design: scale not given: the % may be the effect or the level left
# Liver [16] = assay: Reduction of cytochrome c in rat liver mitochondria in presence of deferoxamine at 200 uM; type: functional
# Rattus norvegicus [17] = species on record: Rattus norvegicus; assay: Effect on ADP/O ratio in Wistar Albino rat liver mitochondria at 50 uM in presence of sodium glutamate relative to control; type: functional; how it was run: as §1
# Rattus norvegicus [18] = species on record: Rattus norvegicus; assay: Inhibition of NADH dehydrogenase in Wistar Albino rat liver mitochondria at 75 uM relative to control; design: scale not given: the % may be the effect or the level left
# Rattus norvegicus [19] = species on record: Rattus norvegicus; assay: Effect on oxygen consumption rate in Wistar Albino rat liver mitochondria assessed as inhibition in state 4 respiration at 75 uM in presence of sodium glutamate relative to control; type: functional; design: scale not given: the % may be the effect or the level left; how it was run: as §1
# Rattus norvegicus [20] = species on record: Rattus norvegicus; assay: Effect on oxygen consumption rate in Wistar Albino rat liver mitochondria assessed as inhibition in state 4 respiration at 50 uM in presence of sodium glutamate relative to control; type: functional; design: scale not given: the % may be the effect or the level left; how it was run: as §1
# Rattus norvegicus [21] = species on record: Rattus norvegicus; assay: Inhibition of succinate dehydrogenase in Wistar Albino rat liver mitochondria at 50 uM relative to control; design: scale not given: the % may be the effect or the level left
# Rattus norvegicus [22] = species on record: Rattus norvegicus; assay: Effect on oxygen consumption rate in Wistar Albino rat liver mitochondria assessed as inhibition in state 3 respiration at 200 uM in presence of succinate relative to control; type: functional; design: scale not given: the % may be the effect or the level left; how it was run: as §1
# Liver [23] = assay: Reduction of cytochrome c in rat liver mitochondria in presence of EDTA at 200 uM; type: functional
# Rattus norvegicus [24] = species on record: Rattus norvegicus; assay: Inhibition of succinate-cytochrome c reductase in Wistar Albino rat liver mitochondria at 50 uM relative to control; design: scale not given: the % may be the effect or the level left
# Liver [25] = assay: Reduction of cytochrome c in rat liver mitochondria in presence of catalase at 200 uM; type: functional; design: scale not given: the % may be the effect or the level left
# Rattus norvegicus [26] = species on record: Rattus norvegicus; assay: Inhibition of cytochrome c oxidase in Wistar Albino rat liver mitochondria at 200 uM relative to control; design: scale not given: the % may be the effect or the level left
# Rattus norvegicus [27] = species on record: Rattus norvegicus; assay: Inhibition of succinate oxidase in Wistar Albino rat liver mitochondria at 100 uM relative to control; design: scale not given: the % may be the effect or the level left
# Rattus norvegicus [28] = species on record: Rattus norvegicus; assay: Effect on ADP/O ratio in Wistar Albino rat liver mitochondria at 75 uM in presence of sodium glutamate relative to control; type: functional; how it was run: as §1
# Rattus norvegicus [29] = species on record: Rattus norvegicus; assay: Inhibition of succinate-cytochrome c reductase in Wistar Albino rat liver mitochondria at 100 uM relative to control; design: scale not given: the % may be the effect or the level left
# Rattus norvegicus [30] = species on record: Rattus norvegicus; assay: Inhibition of ATPase in Wistar Albino rat livers intact mitochondria at 200 uM relative to control; design: scale not given: the % may be the effect or the level left
# Rattus norvegicus [31] = species on record: Rattus norvegicus; assay: Inhibition of succinate-cytochrome c reductase in Wistar Albino rat liver mitochondria at 200 uM relative to control; design: scale not given: the % may be the effect or the level left
# Rattus norvegicus [32] = species on record: Rattus norvegicus; assay: Inhibition of succinate dehydrogenase in Wistar Albino rat liver mitochondria at 25 uM relative to control; design: scale not given: the % may be the effect or the level left
# Rattus norvegicus [33] = species on record: Rattus norvegicus; assay: Inhibition of NADH dehydrogenase in Wistar Albino rat liver mitochondria at 25 uM relative to control; design: scale not given: the % may be the effect or the level left
# Rattus norvegicus [34] = species on record: Rattus norvegicus; assay: Inhibition of NADH dehydrogenase in Wistar Albino rat liver mitochondria at 200 uM relative to control; design: scale not given: the % may be the effect or the level left
# Rattus norvegicus [35] = species on record: Rattus norvegicus; assay: Inhibition of ATPase in Wistar Albino rat livers intact mitochondria at 200 uM in presence of FCCP relative to control; design: scale not given: the % may be the effect or the level left
# Rattus norvegicus [36] = species on record: Rattus norvegicus; assay: Effect on respiratory control coefficient in Wistar Albino rat liver mitochondria at 25 uM in presence of sodium glutamate relative to control; type: functional; how it was run: as §1
# Rattus norvegicus [37] = species on record: Rattus norvegicus; assay: Inhibition of ATPase in Wistar Albino rat livers intact mitochondria at 25 uM in presence of FCCP relative to control; design: scale not given: the % may be the effect or the level left
# Rattus norvegicus [38] = species on record: Rattus norvegicus; assay: Effect on respiratory control coefficient in Wistar Albino rat liver mitochondria at 25 uM in presence of succinate relative to control; type: functional; how it was run: as §1
# Rattus norvegicus [39] = species on record: Rattus norvegicus; assay: Effect on ADP/O ratio in Wistar Albino rat liver mitochondria at 25 uM in presence of sodium glutamate relative to control; type: functional; how it was run: as §1
# Rattus norvegicus [40] = species on record: Rattus norvegicus; assay: Effect on oxygen consumption rate in Wistar Albino rat liver mitochondria assessed as inhibition in state 4 respiration at 25 uM in presence of succinate relative to control; type: functional; design: scale not given: the % may be the effect or the level left; how it was run: as §1
# Rattus norvegicus [41] = species on record: Rattus norvegicus; assay: Effect on ADP/O ratio in Wistar Albino rat liver mitochondria at 100 uM in presence of succinate relative to control; type: functional; how it was run: as §1
smiles,measurement,setting,value
COc1c(O)cc2oc(-c3ccc(O)c(O)c3)cc(=O)c2c1O,Activity,Rattus norvegicus [1],31.8%
same,Activity,Rattus norvegicus [2],85.4%
same,Activity,Rattus norvegicus [3],99.4%
same,Activity,Rattus norvegicus [4],50%
same,Activity,Rattus norvegicus [5],90%
same,Activity,Rattus norvegicus [6],97%
same,Activity,Rattus norvegicus [7],40.9%
same,Activity,Liver [8],Active
same,Activity,Rattus norvegicus [9],55.2%
same,Activity,Rattus norvegicus [10],88.6%
same,Activity,Rattus norvegicus [11],12%
same,Activity,Liver [12],46%
same,Activity,Rattus norvegicus [13],66.5%
same,Activity,Rattus norvegicus [14],98%
same,Activity,Rattus norvegicus [15],77%
same,Activity,Liver [16],inactive
same,Activity,Rattus norvegicus [17],85%
same,Activity,Rattus norvegicus [18],51%
same,Activity,Rattus norvegicus [19],109%
same,Activity,Rattus norvegicus [20],102%
same,Activity,Rattus norvegicus [21],69%
same,Activity,Rattus norvegicus [22],34.7%
same,Activity,Liver [23],Active
same,Activity,Rattus norvegicus [24],23%
same,Activity,Liver [25],15%
same,Activity,Rattus norvegicus [26],82%
same,Activity,Rattus norvegicus [27],77%
same,Activity,Rattus norvegicus [28],90.6%
same,Activity,Rattus norvegicus [29],29%
same,Activity,Rattus norvegicus [30],101%
same,Activity,Rattus norvegicus [31],18%
same,Activity,Rattus norvegicus [32],71%
same,Activity,Rattus norvegicus [33],42%
same,Activity,Rattus norvegicus [34],39%
same,Activity,Rattus norvegicus [35],102%
same,Activity,Rattus norvegicus [36],73%
same,Activity,Rattus norvegicus [37],93%
same,Activity,Rattus norvegicus [38],76.4%
same,Activity,Rattus norvegicus [39],92.8%
same,Activity,Rattus norvegicus [40],106%
same,Activity,Rattus norvegicus [41],74.7%
